From PubChem
Scp1 inh = blocks human Scp-1 phosphatase activity; Q9GZU7; Recombinant Scp1, phosphopeptide, malachite green phosphate absorbance; inhibition, % at 20 µM; 0.88% of 340,000 active;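 active = inhibition above about 50% at 20 µM, limit read from the data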
Target sequence (Q9GZU7 76-261 limits assumed): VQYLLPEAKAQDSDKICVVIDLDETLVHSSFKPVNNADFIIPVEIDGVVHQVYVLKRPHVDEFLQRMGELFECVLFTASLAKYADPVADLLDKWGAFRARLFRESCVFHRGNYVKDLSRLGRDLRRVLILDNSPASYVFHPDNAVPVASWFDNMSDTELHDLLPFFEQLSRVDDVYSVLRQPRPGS
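Incubation: 45 min enzyme reaction at room temperature / System: truncated SCP-1 phosphatase (76-261aa) / Reagent: Phospho 17-mer peptide substrate / Buffer or medium: Acidic Tris acetate buffer with magnesium and detergent / Signal: absorbance at 630 nm / Doses: one concentration, 20 µM, with 1.0% DMSO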
LMPTP block = LMPTP (human) inhibition | recombinant LMPTP-A, OMFP fluorogenic substrate, fluorescence intensity | inhibition, % at 20 µM | 0.22% of 360,000 active;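 active = compounds that cut the enzyme signal by at least half of the control window in the single-dose screen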
Target sequence (P24666 whole entry, looked up): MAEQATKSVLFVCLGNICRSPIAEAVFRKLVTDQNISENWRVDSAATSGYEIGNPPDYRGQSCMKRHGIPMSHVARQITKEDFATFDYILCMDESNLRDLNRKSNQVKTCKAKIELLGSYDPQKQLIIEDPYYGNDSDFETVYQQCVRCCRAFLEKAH
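Test system – LMPTP-A enzyme · Amount – LMPTP-A at 0.625 nM final in the reaction · Buffer or medium – Bis-Tris pH 6.0, DTT, detergent · Reagent – OMFP 400 µM · Doses – single 20 µM dose · Schedule – reaction 50 min, room temperature, dark · Detection – fluorescence intensity of OMFP turnover product · Evaluation – percent inhibition versus substrate-only and uninhibited controls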
SUMO1 PPI mod = SUMO1-SIM interaction modulation. 0.33% of 360,000 active. AID 602429. inhibition, % at 20 µM. P63165. SUMO1 binding to a labelled peptide, TR-FRET, 1 h; in the data active = inhibition above about 37%
Target sequence (P63165 whole entry, looked up): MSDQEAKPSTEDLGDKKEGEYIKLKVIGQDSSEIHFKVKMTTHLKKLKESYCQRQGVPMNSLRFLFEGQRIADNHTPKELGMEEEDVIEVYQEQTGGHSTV
NadD block = inhibitors of Staphylococcus aureus NadD. purified NadD enzyme, colorimetric absorbance read-out. inhibition, % at 20 µM. 0.78% of 360,000 active; in the data active = inhibition above about 26%
DNMT1 block = inhibitors of human DNMT1 | P26358 | inhibition (reported as % activation of signal), % at 10 µM | 0.83% of 360,000 active | AID 588458 | DNMT1 molecular beacon, Hinp1I cleavage, fluorescence; in the data active = inhibition above about 50%
STEP block = STEP (human) phosphatase inhibition; recombinant STEP, OMFP fluorogenic substrate, fluorescence; inhibition, % at 20 µM; AID 588621; 0.25% of 360,000 active;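 active = inhibition at 20 µM, scaled per plate between control wells, above about 37%, limit read from the data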
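material = STEP tyrosine phosphatase | reagent = fluorogenic phosphatase substrate OMFP at 25 µM final | doses = single compound dose of 20 µM, 1% DMSO final | schedule = 20 min reaction, room temperature, in the dark | measured by = fluorescence, 480/540 nm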
DNMT1 interf DR = counter-screen for DNMT1 inhibitors: spectral interference, dose response | shares compounds with DNMT1 block | molecular beacon fluorescence | IC50, µM | 200 tested, under 10 active | AID 602382; call rule not given here
DNMT1 inh conf = DNMT1 inhibition confirmation, single concentration; shares compounds with DNMT1 block; DNMT1 molecular beacon HinP1I cleavage, fluorescence; inhibition, % at 10 µM; 8% of 2,300 active; AID 602385;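 active = average inhibition of at least 30% in the single-concentration confirmation test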
DNMT1 interf = counter-screen for DNMT1 inhibitors: spectral interference; activation (fluorescence interference), % at 10 µM; 1% of 2,300 active; DNMT1 molecular beacon spectral interference counterscreen, fluorescence 485/520; shares compounds with DNMT1 block;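 active = activation of at least 30% at 10 µM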;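 also: DNMT1 catalytic domain with a HinP1I cleavage step and a FAM/dabcyl DNA beacon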
Of the large screens only hits and unclear results are named; the others gave an inactive call (follow-up assays come after a bar, where shown). This is a sample that favours compounds with a hit; in the whole collection about 2.4% have one here.

O=c1c2ccccc2sn1-c1ccc(Cl)cc1	none (no result: Scp1 inh)
COCCCC1CCN(Cc2nc(Cc3ccccc3Cl)no2)CC1	none
CCNC(=O)C1CCCN(C(=O)c2ccc(C(F)(F)F)cc2)CC1 (stereo unspecified)	none (no result: Scp1 inh)
CCN(CC)S(=O)(=O)c1cccc(C(=O)N[C@H](C(=O)NC2=NCCS2)C(C)C)c1	DNMT1 block 65.9 | DNMT1 inh conf inactive | DNMT1 interf inactive
CCNC(=O)c1c(NC(=O)c2cc(-c3cc(C)ccc3O)n[nH]2)sc2c1CCCC2	DNMT1 block 76.0 | DNMT1 inh conf inactive | DNMT1 interf inactive
CC(C)CC1Nc2ncnc(N3CCCCC3)c2N(Cc2ccccc2)C1=O (stereo unspecified)	none
O=C(COC(=O)c1ccc(Cl)cc1O)NC(=O)C1CCCCC1	none
CCOc1ccc2ccccc2c1CNc1nnnn1CC	DNMT1 block 92 | DNMT1 inh conf inactive | DNMT1 interf inactive
O=C(O)CCN1C(=O)/C(=C/c2ccc(-c3nc4ccccc4s3)o2)SC1=S	SUMO1 PPI mod 91, DNMT1 block 99, STEP block 70 | DNMT1 interf DR inactive | DNMT1 inh conf 47 | DNMT1 interf inactive
O=C(Nc1cccc(OC(F)(F)F)c1)c1ccc(-c2cccnc2)c2ccoc12	DNMT1 block 69 (no result: Scp1 inh) | DNMT1 inh conf inactive | DNMT1 interf inactive
Cc1cccc(Nc2nnc(SCC(=O)NC(=O)Nc3ccc4c(c3)OCCO4)s2)c1	DNMT1 block 50 | DNMT1 inh conf inactive | DNMT1 interf inactive
Cc1cc(Cl)ccc1OCC(=O)Nc1cccc(S(=O)(=O)NC2=NCCCCC2)c1	DNMT1 block 95 | DNMT1 inh conf inactive | DNMT1 interf inactive
CCOc1ccc(N2C(=O)C3C(c4ccccc4F)NN(C(=O)c4ccc(C)cc4)C3C2=O)cc1 (stereo unspecified)	none
C/C(=C\c1ccc(C(=O)O)cc1)c1ccc2c(c1)C(C)(C)CCC2(C)C	DNMT1 block 51.9 | DNMT1 inh conf inactive | DNMT1 interf inactive
CN(Cc1ccccc1)C(=O)c1ccc(NC(=O)C2CCN(C(=O)OC(C)(C)C)CC2)cc1	none
CCOc1cc2[nH]c(=S)n(CCC(=O)NC3CCCCC3)c(=O)c2cc1OCC	DNMT1 block 51 (no result: Scp1 inh) | DNMT1 inh conf inactive | DNMT1 interf inactive
COc1ccc(/C=N/NC(=O)c2cccnc2)cc1CN1CCCc2ccccc21	none
COc1ccc2nc3cccc(OC)c3nc2c1	none
N#CC1=C(N)OC2=C(C(=O)CCC2)C1c1ccncc1 (stereo unspecified)	DNMT1 block 75 | DNMT1 inh conf inactive | DNMT1 interf inactive
COc1ccc(S(=O)(=O)N2CCCOC2CNC(=O)C(=O)NCc2ccco2)cc1C (stereo unspecified)	DNMT1 block 71.3 | DNMT1 inh conf inactive | DNMT1 interf inactive
COc1ccc2nc(-c3ccco3)c(-c3ccco3)nc2c1	Scp1 inh 77, LMPTP block 54, SUMO1 PPI mod 44, DNMT1 block 98 | DNMT1 inh conf inactive | DNMT1 interf inactive
N#Cc1c(-c2ccccc2)nc(SCC(=O)Nc2ccc(OC(F)(F)Cl)cc2)[nH]c1=O	none
CCOC(=O)C1=C(C)N=c2s/c(=C/c3ccc(OCC(=O)O)cc3)c(=O)n2C1c1ccc(F)cc1 (stereo unspecified)	none
Cc1ccc(Cl)c(NC(=O)CN2CCNC(=O)C2)c1Cl	none
CCC(=O)Nc1ccc2nc3c(=O)[nH]c(=S)[nH]c3nc2c1	Scp1 inh 67.5, DNMT1 block 54.6 | DNMT1 inh conf inactive | DNMT1 interf inactive
O=C(c1cccc(Cl)c1)N1CCN(Cc2ccc3c(c2)OCO3)CC1	DNMT1 block 90 | DNMT1 inh conf inactive | DNMT1 interf inactive
O=C(COc1ccccc1)N1N=C(c2cccnc2)CC1(O)C(F)(F)F (stereo unspecified)	none
Cc1cccc(NC(=S)N=Nc2c(O)[nH]c3ccccc23)c1	none
COc1ccccc1NC(=S)N=Nc1c(O)[nH]c2ccc(Br)cc12	NadD block 30, DNMT1 block 89 | DNMT1 inh conf inactive | DNMT1 interf inactive
CCCc1c(C)[nH]c2ccc(C(=O)O)cc2c1=S	SUMO1 PPI mod 95.9, DNMT1 block 92.9 | DNMT1 inh conf inactive | DNMT1 interf inactive
Fc1ccc(CNc2nc(-c3ccccc3)nc3ccccc23)cc1	none
Cc1sc(NC(=O)CSc2nnc(COc3ccccc3)n2C)c(C#N)c1C	none
O=C(NCCCO)c1ccc2nc(-c3ccco3)c(-c3ccco3)nc2c1	SUMO1 PPI mod 45 | DNMT1 inh conf inactive | DNMT1 interf inactive
COc1ccccc1CNC(=O)COC(=O)c1cnccn1	none
CC1(C)CC(=O)C=C(NNC(=O)c2ccccc2)C1	none
CC(/C=C1\SC(=S)N(c2ccc(C(=O)O)cc2)C1=O)=C\c1ccccc1	SUMO1 PPI mod 57, DNMT1 block 110 | DNMT1 inh conf inactive | DNMT1 interf inactive
O=C(CSc1nnnn1-c1ccccc1)NC(=O)NCc1ccco1	DNMT1 block 68 | DNMT1 inh conf inactive | DNMT1 interf inactive
OC(CN1CCOCC1)c1ccc(F)cc1 (stereo unspecified)	DNMT1 block 77 | DNMT1 inh conf inactive | DNMT1 interf inactive
O=C(CN1C(=O)/C(=C/c2ccc(Cl)cc2)SC1=S)NC1C=CS(=O)(=O)C1 (stereo unspecified)	DNMT1 block 65 | DNMT1 inh conf inactive | DNMT1 interf inactive
COc1ccc(N=C2NC(=O)/C(=C/C=C/c3ccccc3)S2)cc1	none
COc1ccccc1OCC(=O)Nc1ccc(N2CCCCC2)cc1	none
COc1cccc(N=Nc2c(=O)[nH]n3c(=O)c4c([nH]c23)CCC4)c1	DNMT1 block 60 | DNMT1 inh conf inactive | DNMT1 interf inactive
COc1cc(OC)c2ccc(=O)oc2c1C(CC(=O)N1CCCC1)c1ccc2c(c1)OCO2 (stereo unspecified)	DNMT1 block 72 | DNMT1 inh conf inactive | DNMT1 interf inactive
COc1ccc(OC)c2sc(NC(=O)c3ccc(Cl)s3)nc12	DNMT1 block 61 | DNMT1 inh conf inactive | DNMT1 interf inactive
CN1CCN(C(=O)c2ccccc2NC(=O)c2ccccc2)CC1	none
COC(=O)c1ccccc1C(=O)c1ccc2c(c1)NC(=O)CO2	none
COc1ccccc1C(=O)Nc1c2c(nn1-c1ccc([N+](=O)[O-])cc1)CS(=O)(=O)C2	none
